{"source": "ChEMBL document CHEMBL1156940", "about": "“Modified cap group suberoylanilide hydroxamic acid histone deacetylase inhibitor derivatives reveal improved selective antileukemic activity” (J Med Chem, 2010)", "key": {"Jurkat": {"system": "Jurkat", "assay": "Antiproliferative activity against human Jurkat JA16 cells after 48 hrs by cell titer-glo assay", "format": "functional, cell-based"}, "HL-60": {"system": "HL-60", "assay": "Antiproliferative activity against human HL60 cells after 48 hrs by cell titer-glo assay", "format": "functional, cell-based", "conditions": "HL-60, 48 h"}, "[1]": {"assay": "Therapeutic ratio, EC50 for human PBMC to EC50 for human 937 cells", "conditions": "human PBMC versus human 937 cells"}, "Mus musculus [2]": {"system": "Mus musculus", "assay": "Toxicity in FVB mouse assessed as effect on body weight at 50 mg/kg, po administered 5 times per week for 2 weeks", "format": "organism-based", "parameters": "dose 50 mg/kg, route oral", "conditions": "in vivo, 336 h", "outline": "(§1)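 8-week-old FVB mice were housed specific-pathogen-free and randomly assigned, n = 3 per group. They received 50 mg/kg compound or vehicle alone by oral gavage, five times weekly for 2 weeks. Body weight and survival were monitored. Differential blood counts came from nonlethal retro-orbital bleeds before study (J-5), during study (J5) and at end point (J12). Values are means ± spread for n = 3.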"}, "Mus musculus [3]": {"system": "Mus musculus", "assay": "Toxicity in FVB mouse assessed as effect on hematocrit at 50 mg/kg, po administered 5 times per week for 2 weeks", "format": "organism-based", "parameters": "dose 50 mg/kg, route oral", "conditions": "in vivo, 336 h", "outline": "as §1"}, "Mus musculus [4]": {"system": "Mus musculus", "assay": "Toxicity in FVB mouse assessed as effect on mean cell volume of red cells at 50 mg/kg, po administered 5 times per week for 2 weeks measured during test (reference value: 43.7 +/- 0.4 microm^3)", "format": "organism-based", "parameters": "dose 50 mg/kg, route oral", "conditions": "in vivo, 336 h", "outline": "as §1"}, "Mus musculus [5]": {"system": "Mus musculus", "assay": "Toxicity in FVB mouse assessed as effect on number of RBC at 50 mg/kg, po administered 5 times per week for 2 weeks (reference value: 7.7 +/- 0.1 10^6/mm^3)", "format": "organism-based", "parameters": "dose 50 mg/kg, route oral", "conditions": "in vivo, 336 h", "outline": "as §1"}, "[6]": {"biological_target": "Histone deacetylase 1 (Homo sapiens) (UniProt Q13547)", "sequence (Q13547 whole entry)": "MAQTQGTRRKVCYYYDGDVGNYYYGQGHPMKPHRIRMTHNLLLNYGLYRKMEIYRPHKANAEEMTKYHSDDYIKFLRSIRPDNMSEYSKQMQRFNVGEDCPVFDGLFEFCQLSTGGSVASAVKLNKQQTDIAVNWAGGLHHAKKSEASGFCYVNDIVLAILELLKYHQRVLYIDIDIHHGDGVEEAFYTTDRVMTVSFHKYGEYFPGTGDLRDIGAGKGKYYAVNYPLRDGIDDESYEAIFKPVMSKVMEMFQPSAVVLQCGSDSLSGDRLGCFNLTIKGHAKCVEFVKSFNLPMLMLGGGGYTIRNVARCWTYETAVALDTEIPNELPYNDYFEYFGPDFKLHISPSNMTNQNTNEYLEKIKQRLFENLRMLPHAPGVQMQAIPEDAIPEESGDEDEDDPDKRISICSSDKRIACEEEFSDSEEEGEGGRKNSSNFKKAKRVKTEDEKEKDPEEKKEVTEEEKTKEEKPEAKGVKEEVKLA", "assay": "Inhibition of recombinant FLAG-tagged HDAC1 assessed as [3H]acetic acid release preincubated for 30 mins measured after 2 hrs by scintillation counting", "outline": "(§2)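 FLAG-tagged HDAC1 or HDAC6 was immunopurified from stably expressing cell lines and washed in HDAC buffer (10 mM Tris-HCl pH 8.0, 10 mM NaCl, 10% glycerol). Enzyme was preincubated with inhibitor (1 µM) for 30 min at 4 °C, then given 20 000 cpm [3H]peracetylated H4 peptide for 2 h at 37 °C. The reaction was stopped with acetic acid/HCl, extracted into ethyl acetate, and released [3H]acetate counted by scintillation.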"}, "Mus musculus [7]": {"system": "Mus musculus", "assay": "Toxicity in FVB mouse assessed as mortality at 50 mg/kg, po administered 5 times per week for 2 weeks", "format": "organism-based", "parameters": "dose 50 mg/kg, route oral", "conditions": "in vivo, 336 h", "outline": "(§3)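 8-week-old Fvb mice, SPF-housed in ventilated cages with acidified water, randomly assigned (n = 3 per group) to compound or solvent-only vehicle. Dosing was by oral gavage five times weekly for 2 weeks. Survival was monitored with body weight and blood counts during dosing, and deaths were also recorded during the month after treatment stopped.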"}, "Mus musculus [8]": {"system": "Mus musculus", "assay": "Toxicity in FVB mouse assessed as effect on number of platelets at 50 mg/kg, po administered 5 times per week for 2 weeks (reference value: 514 +/- 42.8 10^3/mm^3)", "format": "organism-based", "parameters": "dose 50 mg/kg, route oral", "conditions": "in vivo, 336 h", "outline": "as §1"}, "[9]": {"biological_target": "T1, Protein deacetylase HDAC6 (Homo sapiens) (UniProt Q9UBN7)", "T1 sequence (whole entry)": "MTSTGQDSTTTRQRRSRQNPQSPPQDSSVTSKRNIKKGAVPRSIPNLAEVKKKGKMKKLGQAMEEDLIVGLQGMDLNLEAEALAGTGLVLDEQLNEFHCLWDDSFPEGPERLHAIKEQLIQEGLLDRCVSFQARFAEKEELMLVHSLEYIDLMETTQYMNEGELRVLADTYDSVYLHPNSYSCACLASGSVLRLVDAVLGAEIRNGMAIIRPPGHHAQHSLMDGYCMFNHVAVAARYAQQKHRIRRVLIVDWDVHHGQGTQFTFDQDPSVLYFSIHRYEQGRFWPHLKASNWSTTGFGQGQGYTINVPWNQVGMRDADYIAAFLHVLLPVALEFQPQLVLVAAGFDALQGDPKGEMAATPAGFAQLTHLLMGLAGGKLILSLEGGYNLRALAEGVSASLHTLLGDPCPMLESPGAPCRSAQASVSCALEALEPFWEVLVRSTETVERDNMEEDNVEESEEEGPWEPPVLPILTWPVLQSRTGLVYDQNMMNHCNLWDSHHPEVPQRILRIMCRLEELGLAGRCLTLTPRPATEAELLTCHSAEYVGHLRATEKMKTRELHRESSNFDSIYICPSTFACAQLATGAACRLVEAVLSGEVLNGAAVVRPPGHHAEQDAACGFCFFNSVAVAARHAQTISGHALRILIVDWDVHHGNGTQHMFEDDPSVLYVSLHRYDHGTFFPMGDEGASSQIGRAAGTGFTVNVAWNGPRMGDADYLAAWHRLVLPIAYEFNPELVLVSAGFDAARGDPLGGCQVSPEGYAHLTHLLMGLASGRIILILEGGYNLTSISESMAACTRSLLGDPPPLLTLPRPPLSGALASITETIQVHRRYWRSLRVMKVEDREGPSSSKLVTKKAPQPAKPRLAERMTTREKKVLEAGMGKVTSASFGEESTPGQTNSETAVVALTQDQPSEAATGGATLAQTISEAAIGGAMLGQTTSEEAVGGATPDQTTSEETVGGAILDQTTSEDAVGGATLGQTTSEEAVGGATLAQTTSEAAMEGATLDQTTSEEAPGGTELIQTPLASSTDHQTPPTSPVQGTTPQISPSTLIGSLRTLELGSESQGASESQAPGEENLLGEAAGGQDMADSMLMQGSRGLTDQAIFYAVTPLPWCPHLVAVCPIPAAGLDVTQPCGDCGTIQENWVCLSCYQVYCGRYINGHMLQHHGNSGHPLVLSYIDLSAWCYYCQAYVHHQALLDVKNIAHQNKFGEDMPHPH", "assay": "Inhibition of recombinant FLAG-tagged HDAC6 assessed as [3H]acetic acid release preincubated for 30 mins measured after 2 hrs by scintillation counting", "outline": "as §2"}, "HT-29": {"system": "HT-29", "assay": "Antiproliferative activity against human HT-29 cells after 48 hrs by cell titer-glo assay", "format": "functional, cell-based", "conditions": "HT-29, 48 h"}, "Mus musculus [10]": {"system": "Mus musculus", "assay": "Toxicity in FVB mouse assessed as mortality at 50 mg/kg, po administered 5 times per week for 2 weeks measured up to 1 month", "format": "organism-based", "parameters": "dose 50 mg/kg, route oral", "conditions": "in vivo, 336 h", "outline": "as §3"}, "Mus musculus [11]": {"system": "Mus musculus", "assay": "Toxicity in FVB mouse assessed as effect on mean cell volume of red cells at 50 mg/kg, po administered 5 times per week for 2 weeks (reference value: 43.9 +/- 0.5 microm^3)", "conditions": "in vivo, 336 h"}, "Mus musculus [12]": {"system": "Mus musculus", "assay": "Toxicity in FVB mouse assessed as effect on number of RBC at 50 mg/kg, po administered 5 times per week for 2 weeks measured during test (reference value: 8.1 +/- 0.2 10^6/mm^3)", "format": "organism-based", "parameters": "dose 50 mg/kg, route oral", "conditions": "in vivo, 336 h", "outline": "as §1"}, "Mus musculus [13]": {"system": "Mus musculus", "assay": "Toxicity in FVB mouse assessed as effect on number of platelets at 50 mg/kg, po administered 5 times per week for 2 weeks measured during test (reference value: 454 +/- 93 10^3/mm^3)", "format": "organism-based", "parameters": "dose 50 mg/kg, route oral", "conditions": "in vivo, 336 h", "outline": "as §1"}, "Mus musculus [14]": {"system": "Mus musculus", "assay": "Toxicity in FVB mouse assessed as effect on body weight at 50 mg/kg, po administered 5 times per week for 2 weeks measured during test", "format": "organism-based", "parameters": "dose 50 mg/kg, route oral", "conditions": "in vivo, 336 h", "outline": "as §1"}, "K562": {"system": "K562", "assay": "Antiproliferative activity against human K562 cells after 48 hrs by cell titer-glo assay", "format": "functional, cell-based", "conditions": "K562, 48 h", "outline": "(§4)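 Cells kept in RPMI-1640 with 10% FBS at 37 °C, 5% CO2. 10^4 suspension cells were plated immediately before dosing. Compounds were added at 0.1–100 µM, final 1% DMSO, with DMSO vehicle control, and incubated 48 h. CellTiter-Glo luminescence was read. EC50 is the dose reducing luminescence to 50% of untreated cultures.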"}, "Mus musculus [15]": {"system": "Mus musculus", "assay": "Toxicity in FVB mouse assessed as effect on number of WBC at 50 mg/kg, po administered 5 times per week for 2 weeks measured during test (reference value: 9.1 +/- 0.2 10^3/mm^3)", "format": "organism-based", "parameters": "dose 50 mg/kg, route oral", "conditions": "in vivo, 336 h", "outline": "as §1"}, "Mus musculus [16]": {"system": "Mus musculus", "assay": "Toxicity in FVB mouse assessed as effect on mean platelet volume at 50 mg/kg, po administered 5 times per week for 2 weeks measured during test (reference value: 8.4 +/- 0.5 microm^3)", "format": "organism-based", "parameters": "dose 50 mg/kg, route oral", "conditions": "in vivo, 336 h", "outline": "as §1"}, "Mus musculus [17]": {"system": "Mus musculus", "assay": "Toxicity in FVB mouse assessed as effect on number of WBC at 50 mg/kg, po administered 5 times per week for 2 weeks (reference value: 9.1 +/- 0.2 10^3/mm^3)", "format": "organism-based", "parameters": "dose 50 mg/kg, route oral", "conditions": "in vivo, 336 h", "outline": "as §1"}, "U-937": {"system": "U-937", "assay": "Antiproliferative activity against human U937 cells after 48 hrs by cell titer-glo assay", "format": "functional, cell-based", "conditions": "U-937, 48 h", "outline": "as §4"}, "Mus musculus [18]": {"system": "Mus musculus", "assay": "Toxicity in FVB mouse assessed as effect on mean platelet volume at 50 mg/kg, po administered 5 times per week for 2 weeks (reference value: 8.8 +/- 0.1 microm^3)", "format": "organism-based", "parameters": "dose 50 mg/kg, route oral", "conditions": "in vivo, 336 h", "outline": "as §1"}, "SK-BR-3": {"system": "SK-BR-3", "assay": "Antiproliferative activity against human SK-BR-3 cells after 48 hrs by cell titer-glo assay", "format": "functional, cell-based", "conditions": "SK-BR-3, 48 h"}, "Mus musculus [19]": {"system": "Mus musculus", "assay": "Toxicity in FVB mouse assessed as effect on hematocrit at 50 mg/kg, po administered 5 times per week for 2 weeks measured during test", "format": "organism-based", "parameters": "dose 50 mg/kg, route oral", "conditions": "in vivo, 336 h", "outline": "as §1"}}, "note": "Active and inactive are the calls of the source. No cut-off for these calls is given here."}
{"smiles": "O=C(CCCCCCC(=O)Nc1ccc(I)cc1)NO", "values": [{"measurement": "EC50", "setting": "Jurkat", "value": 240, "unit": "nM"}, {"measurement": "EC50", "setting": "HL-60", "value": 850, "unit": "nM"}, {"measurement": "selectivity ratio", "setting": "[1]", "value": 30}, {"measurement": "Activity", "setting": "Mus musculus [2]", "value": 97.8, "unit": "%"}, {"measurement": "Activity", "setting": "Mus musculus [3]", "value": 30.2, "unit": "%"}, {"measurement": "Activity", "setting": "Mus musculus [4]", "value": 43.9, "unit": "um3"}, {"measurement": "Activity", "setting": "Mus musculus [5]", "value": "6.9 10^6/mm3"}, {"measurement": "Activity", "setting": "[6]", "value": "Active"}, {"measurement": "Activity", "setting": "Mus musculus [7]", "value": "Non-toxic"}, {"measurement": "Activity", "setting": "Mus musculus [8]", "value": "537 10^3/mm3"}, {"measurement": "Activity", "setting": "[9]", "value": "Active"}, {"measurement": "EC50", "setting": "HT-29", "value": 950, "unit": "nM"}, {"measurement": "Activity", "setting": "Mus musculus [10]", "value": "Non-toxic"}, {"measurement": "Activity", "setting": "Mus musculus [11]", "value": 43.7, "unit": "um3"}, {"measurement": "Activity", "setting": "Mus musculus [12]", "value": "8.02 10^6/mm3"}, {"measurement": "Activity", "setting": "Mus musculus [13]", "value": "478.3 10^3/mm3"}, {"measurement": "Activity", "setting": "Mus musculus [14]", "value": 99.7, "unit": "%"}, {"measurement": "EC50", "setting": "K562", "value": 1300, "unit": "nM"}, {"measurement": "Activity", "setting": "Mus musculus [15]", "value": "7.5 10^3/mm3"}, {"measurement": "Activity", "setting": "Mus musculus [16]", "value": 8.6, "unit": "um3"}, {"measurement": "Activity", "setting": "Mus musculus [17]", "value": "7.5 10^3/mm3"}, {"measurement": "EC50", "setting": "U-937", "value": 120, "unit": "nM"}, {"measurement": "Activity", "setting": "Mus musculus [18]", "value": 8.7, "unit": "um3"}, {"measurement": "EC50", "setting": "SK-BR-3", "value": 1100, "unit": "nM"}, {"measurement": "Activity", "setting": "Mus musculus [19]", "value": 35.2, "unit": "%"}]}
